Reference: ChEMBL document CHEMBL1128548, “Synthesis and evaluation of 5-amino-5,6,7,8-tetrahydroquinolinones as potential agents for the treatment of Alzheimer's disease” (J Med Chem, 1995)
Values joined by “and” are separate entries in the source; they are usually repeats but may differ in a detail not shown here. Equal values may be shown once. Active and inactive are the calls of the source.

Experiments:
[1] = target: T1, Acetylcholinesterase (Rattus norvegicus, UniProt P37136); assay: Acetylcholinesterase inhibitory activity in rat striatal homogenates
T1 sequence (P37136 whole entry): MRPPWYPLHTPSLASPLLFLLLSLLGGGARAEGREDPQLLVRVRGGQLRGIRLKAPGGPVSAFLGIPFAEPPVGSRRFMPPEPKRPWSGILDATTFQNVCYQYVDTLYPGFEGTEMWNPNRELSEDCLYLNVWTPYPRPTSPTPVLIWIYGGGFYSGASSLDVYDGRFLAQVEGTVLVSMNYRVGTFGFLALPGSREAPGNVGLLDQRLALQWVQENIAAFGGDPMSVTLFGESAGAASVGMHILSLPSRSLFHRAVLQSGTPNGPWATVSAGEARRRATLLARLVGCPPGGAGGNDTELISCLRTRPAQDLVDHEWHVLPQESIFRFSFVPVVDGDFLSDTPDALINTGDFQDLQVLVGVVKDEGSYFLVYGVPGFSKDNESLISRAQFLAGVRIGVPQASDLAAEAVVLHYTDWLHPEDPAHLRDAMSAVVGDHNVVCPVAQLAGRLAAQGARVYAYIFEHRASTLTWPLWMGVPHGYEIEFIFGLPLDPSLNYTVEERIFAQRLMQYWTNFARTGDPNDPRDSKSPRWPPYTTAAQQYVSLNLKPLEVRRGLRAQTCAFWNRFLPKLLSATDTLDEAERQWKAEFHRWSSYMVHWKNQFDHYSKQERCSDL

[2] = tested on: Mus musculus; assay: Active dose for reversal of Scopolamine dementia activity in mouse following s.c. administration.; format: functional
Procedure, shortened: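 Male CFW mice, 15 per group (vehicle/vehicle, scopolamine/vehicle, scopolamine/drug). Scopolamine hydrobromide 3.0 mg/kg sc 30 min before training, then test compound in distilled water 5 min before. One-trial dark passive avoidance, retested 24 h later without injection or shock. Cutoff is the second-longest scopolamine/vehicle latency. Dose is active when 20% of animals exceed cutoff. Test valid if cutoff <120 s.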

[3] = species: Mus musculus; assay: Active dose for reversal of Scopolamine dementia(SDDA) activity in mouse; NA =' not active'; format: functional, organism-based
Procedure, shortened: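 Male CFW mice, 15 per group (vehicle/vehicle, scopolamine/vehicle, scopolamine/drug). Scopolamine hydrobromide 3.0 mg/kg sc 30 min before training, test compound in distilled water 5 min before. Step-through passive avoidance retested 24 h later without shock, recording latency. Cutoff is the second-longest scopolamine/vehicle latency. A dose is active if 20% of mice exceed the cutoff.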

Row | SMILES | IC50 [1] [µM] | Active dose [2] | Active dose [3]
1 | Cn1c2c(ccc1=O)C(NCCc1ccc(C(F)(F)F)cc1)CCC2 (stereo not given) | 12.9 |  | 
2 | Cn1c2c(ccc1=O)C(C)(N)CCC2 (stereo not given) | > 100 |  | 
3 | Oc1ccc2c(n1)CCCC2NCCc1ccccc1 (stereo not given) | > 100 |  | 
4 | C=C(C)Cn1c2c(ccc1=O)C(NCCc1ccc(Cl)c(Cl)c1)CCC2 (stereo not given) | 5.32 | 3 mg/kg | 
5 | CCCn1c2c(ccc1=O)C(NCCc1c[nH]c3ccccc13)CCC2 (stereo not given) | 3.16 | 3 mg/kg | 
6 | CC(C)=CCn1c2c(ccc1=O)C(NCCc1cc(Cl)ccc1Cl)CCC2 (stereo not given) | 1.36 |  | 
7 | CC(C)=CCn1c2c(ccc1=O)C(NCCc1ccccc1Cl)CCC2 (stereo not given) | 0.52 |  | 
8 | CC(C)=CCn1c2c(ccc1=O)C(NCCc1ccc(O)cc1)CCC2 (stereo not given) | 0.4 |  | 
9 | CC(C)=CCn1c2c(ccc1=O)C(NCCc1ccc(Cl)c(Cl)c1)CCC2 (stereo not given) | 0.51 |  | 
10 | O=c1ccc2c(n1Cc1ccccc1)CCCC2NCCc1ccc(Cl)c(Cl)c1 (stereo not given) | 17.3 |  | 
11 | CC(C)=CCn1c2c(ccc1=O)C(NCCc1ccc(Cl)cc1Cl)CCC2 (stereo not given) | 0.79 | 1 mg/kg and 3 mg/kg | 
12 | CCCn1c2c(ccc1=O)C(NCCc1ccccn1)CCC2 (stereo not given) | 4.34 |  | inactive
13 | CC(C)Cn1c2c(ccc1=O)C(NCCc1ccc(Cl)c(Cl)c1)CCC2 (stereo not given) | 23.4 |  | 
14 | CC(C)=CCn1c2c(ccc1=O)C(NCCc1cccc(Cl)c1)CCC2 (stereo not given) | 0.52 |  | inactive
15 | C=CCn1c2c(ccc1=O)C(NCCc1ccc(Cl)c(Cl)c1)CCC2 (stereo not given) | 9.21 |  | 
16 | CC(C)CCn1c2c(ccc1=O)C(NCCc1ccc(Cl)c(Cl)c1)CCC2 (stereo not given) | 2.34 | 3 mg/kg | 
17 | C/C=C1\[C@H]2C=C(C)C[C@]1(N)c1ccc(=O)[nH]c1C2 [HUPERZINE A] | 0.08 |  | 
18 | CCCCCCn1c2c(ccc1=O)C(NCCc1ccc(Cl)c(Cl)c1)CCC2 (stereo not given) | 3.71 |  | 

Row | SMILES | IC50 [1] [µM] | Active dose [2] | Active dose [3]
19 | COc1cccc(CCNC2CCCc3c2ccc(=O)n3CC=C(C)C)c1 (stereo not given) | 1.1 |  | 
20 | CC(C)n1c2c(ccc1=O)C(NCCc1ccc(Cl)c(Cl)c1)CCC2 (stereo not given) | 34.5 |  | 
21 | COc1ccc(CCNC2CCCc3c2ccc(=O)n3CC=C(C)C)cc1OC (stereo not given) | 1.64 |  | 
22 | CC(C)=CCn1c2c(ccc1=O)C(NCCc1cc(Cl)cc(Cl)c1)CCC2 (stereo not given) | 0.8 |  | 
23 | CCCn1c2c(ccc1=O)C(NCCc1cccs1)CCC2.O=C(O)/C=C/C(=O)O (stereo not given) | 5.97 |  | 
24 | CCCn1c2c(ccc1=O)C(NC1Cc3ccccc3C1)CCC2 (stereo not given) | 3.91 | 1 mg/kg | 
25 | Cn1c2c(ccc1=O)C(NCc1ccccc1)CCC2 (stereo not given) | > 100 |  | 
26 | Cn1c2c(ccc1=O)C(NCCCc1ccccc1)CCC2 (stereo not given) | 48.4 |  | 
27 | Cn1c2c(ccc1=O)C(NCCc1ccccc1)CCC2 (stereo not given) | 18.6 | 1 mg/kg | 
28 | CC(C)=CCn1c2c(ccc1=O)C(N)CCC2 (stereo not given) | > 100 |  | 
29 | CC1(N)CCCc2nc(O)ccc21 (stereo not given) | > 100 |  | 
30 | CCCn1c2c(ccc1=O)C(NCCC(C)(C)C)CCC2 (stereo not given) | 15.6 |  | 
31 | NC1(Cc2ccccc2)CCCc2[nH]c(=O)ccc21 (stereo not given) | > 100 |  | 
32 | CC(C)=CCn1c2c(ccc1=O)C(NCCc1ccc(F)c(F)c1)CCC2 (stereo not given) | 0.98 |  | 
33 | O=c1ccc2c(n1CCc1ccccc1)CCCC2NCCc1ccc(Cl)c(Cl)c1 (stereo not given) | 50.4 |  | 
34 | Cc1ccc(CCNC2CCCc3c2ccc(=O)n3C)cc1 (stereo not given) | 18.2 |  | 
35 | CCCCCCCCCCn1c2c(ccc1=O)C(NCCc1ccc(Cl)c(Cl)c1)CCC2 (stereo not given) | 33.7 |  | 
36 | CC(C)=CCn1c2c(ccc1=O)C(NCCc1ccc(Cl)c(C(F)(F)F)c1)CCC2 (stereo not given) | 0.79 |  | inactive
